This is a sample that favours compounds with a hit; in the whole collection about 3.5% have one here.
pPAFAH FP inh: pPAFAH (human) enzyme inhibition. AID 463082. inhibition, % at 3.39 µM. actives 1.5% (n = 330,000). recombinant pPAFAH, FP-rhodamine probe fluorescence polarization;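 active means inhibition above the mean inhibition across the screen plus 3 SD, cut at about 25% in these data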;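 further: inhibitors block binding of the rhodamine activity-based probe so polarization drops; 0% = enzyme with DMSO and 100% = wells lacking pPAFAH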
Target sequence (Q13093 whole entry, looked up): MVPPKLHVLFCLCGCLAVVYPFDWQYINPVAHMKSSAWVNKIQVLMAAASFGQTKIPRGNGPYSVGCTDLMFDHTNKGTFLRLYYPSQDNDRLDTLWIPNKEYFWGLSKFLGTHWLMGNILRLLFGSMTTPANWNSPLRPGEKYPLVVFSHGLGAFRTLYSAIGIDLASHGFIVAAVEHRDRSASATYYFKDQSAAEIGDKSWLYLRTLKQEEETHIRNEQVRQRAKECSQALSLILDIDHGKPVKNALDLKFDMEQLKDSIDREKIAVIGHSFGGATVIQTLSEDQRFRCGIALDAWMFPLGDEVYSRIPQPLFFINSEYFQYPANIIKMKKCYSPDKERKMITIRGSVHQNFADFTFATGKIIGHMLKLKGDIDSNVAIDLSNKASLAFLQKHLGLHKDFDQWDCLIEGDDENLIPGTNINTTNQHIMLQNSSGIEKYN
PREPL inh: human PREPL enzyme inhibition; Q4J6C6; recombinant PREPL, fluorescence polarization activity-based probe; inhibition, % at 5.96 µM; actives 0.68% (n = 320,000);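 further: 0% = enzyme with DMSO and 100% = wells lacking enzyme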
Apaf1 inhib: blocks human Apaf-1 apoptosome activity | O14727 | reconstituted apoptosome caspase-3 activity, DEVD-Rh110 fluorescence | inhibition, % at 20 µM | actives 0.71% (n = 330,000) | AID 489030; active means inhibition of at least 40% at 20 µM;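 further: plate controls were DMSO wells for no effect and DEVD-CHO caspase inhibitor wells for full effect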
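Assay system – apoptosome proteins · Medium – Hepes buffer, pH 7.5 · Also added – cytochrome c with DEVD-Rh110 · Timing – 30 min compound preincubation, 50 min activation, room temperature · Detection – Rh110 fluorescence, excitation 480 nm, emission 540 nm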
PAFAH1B3 inh: PAFAH1B3 (human) inhibition. Q15102. recombinant PAFAH1B3, FP-rhodamine probe, fluorescence polarization. inhibition, % at 3.39 µM. actives 0.28% (n = 340,000);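 active means inhibition above the screen-wide average of all tested compounds plus 3 SD, cut at about 25% in these data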;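 further: 0% = enzyme with DMSO only and 100% = wells lacking PAFAH1B3 protein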
PAFAH1B2 FP inh: PAFAH1B2 (human) inhibition | actives 1.2% (n = 340,000) | P68402 | recombinant PAFAH1B2, FP-rhodamine activity probe, fluorescence polarization | inhibition, % at 3.39 µM;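 active means inhibition above the mean of all tested compounds plus 3 SD, cut at about 24% in these data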;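 further: 0% = enzyme with DMSO and 100% = wells lacking PAFAH1B2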
Target sequence (P68402 whole entry, looked up): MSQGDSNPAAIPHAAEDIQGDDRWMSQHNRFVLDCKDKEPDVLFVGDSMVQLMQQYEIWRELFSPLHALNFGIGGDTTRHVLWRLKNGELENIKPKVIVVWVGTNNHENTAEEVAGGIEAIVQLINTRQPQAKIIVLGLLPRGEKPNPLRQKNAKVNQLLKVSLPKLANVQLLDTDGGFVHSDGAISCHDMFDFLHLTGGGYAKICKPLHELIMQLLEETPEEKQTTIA
PAFAH2 inh: PAFAH2 (human) inhibition. Q99487. recombinant PAFAH2, FP-rhodamine activity probe, fluorescence polarization. inhibition, % at 3.39 µM. actives 0.99% (n = 340,000). AID 492956;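 active means inhibition above the mean over all tested compounds plus 3 SD, cut at about 30% in these data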;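 further: inhibitors block probe labeling of enzyme so polarization drops; 0% = enzyme with DMSO and 100% = wells lacking PAFAH2 protein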
PREPL confirm: confirmation of human PREPL enzyme inhibitors; shares compounds with PREPL inh; recombinant PREPL, fluorescence polarization activity probe; inhibition, % at 5.96 µM; actives 67% (n = 2,000); AID 2803;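 further: 0% = protein with DMSO and 100% = wells lacking protein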
pPAFAH confirm: confirmation of human plasma PAF acetylhydrolase (pPAFAH) inhibitors. shares compounds with pPAFAH FP inh. recombinant pPAFAH, FP-Rh probe fluorescence polarization. inhibition, % at 3.39 µM. actives 72% (n = 2,300);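 active means mean inhibition of the triplicate above the hit cutoff set for the earlier primary screen, cut at about 25% in these data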;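 further: 0% = enzyme with DMSO and 100% = wells lacking pPAFAH enzyme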
The depositor's hits bear a star; x = not tested or not shown. Unless noted, no stated cut-off is given here; in the data, active means inhibition above about 43%; inactive means the rest.

SMILES | pPAFAH FP inh | PREPL inh | Apaf1 inhib | PAFAH1B3 inh | PAFAH1B2 FP inh | PAFAH2 inh | PREPL confirm | pPAFAH confirm
CN(Cc1ccccc1)C(=O)COC(=O)COc1ccc(Cl)cc1 | 23.9 | 1.8 | 3.5 | 2.5 | 7.5 | 2.6 | x | x
CC(C)(C)c1ccc(C(=O)N/C(=C\c2cccs2)C(=O)N2CCOCC2)cc1 | 4.7 | 1.4 | -14.9 | -5.9 | 5.7 | -2.6 | x | x
COc1ccc(NC(=O)c2cccs2)cc1C(=O)N1CCN(c2ccccc2)CC1 | 3.8 | 11.6 | 8.7 | 16.1 | 0.4 | 1.6 | x | x
C(=N\C(/N=C/c1ccco1)c1ccco1)/c1ccco1 | 13.0 | 17.8 | 13.7 | 13.8 | 0.5 | 5.7 | x | x
O=C(OCCN1CCOCC1)c1ccccc1Cl | 0.9 | -2.8 | -17.0 | 8.8 | -3.0 | -2.7 | x | x
Cc1nc2ccccc2c(=O)n1/N=C/c1ccc(O)c(O)c1O | 86.8* | 45.3* | 25.0 | 27.1* | 7.0 | 45.5* | 38.2 | 46.7*
O=C(C[C@@H]1C/C=C\C[C@H](Cc2ccc(F)cc2)C(=O)OC[C@H]2CCCN2C1=O)N[C@H](CO)Cc1ccccc1 | 4.0 | 45.7* | 17.2 | 11.3 | 10.2 | 12.5 | 42.7 | x
CCOc1ccccc1C1CC(c2ccc(Br)cc2)Nc2nc(N)nn21 (centres undefined) | -7.8 | 22.9 | 12.0 | 1.5 | -0.7 | -3.0 | x | x
COc1ccc(Nc2nnc(SC(C(=O)Nc3ccc(OC)c(Cl)c3)c3ccccc3)s2)cc1 (centres undefined) | 34.5* | 46.6* | 0.6 | -17.1 | 4.2 | 12.9 | 42.4 | 16.7
COc1ccc(C=NNc2ccc(S(=O)(=O)Nc3ccccc3C(=O)O)cc2[N+](=O)[O-])c(OC)c1 | 62.9* | 51.3* | 6.9 | 29.2* | 34.1* | 55.6* | 49.3* | 90.9*
COc1cc2[nH]c3c(N4CCN(c5ccccn5)CC4)ncnc3c2cc1OC | 69.8* | 69.0* | 11.2 | 6.9 | 4.2 | -3.2 | 69.2* | 57.6*
Cc1ccc(NC(=O)C2C3C=CC4(O3)C2C(=O)N(CCCN2CCOCC2)C4C(=O)NC2CCCCC2)cc1Cl (centres undefined) | 3.4 | 24.7 | 5.7 | 2.9 | 3.0 | -0.6 | x | x
CN(CC(=O)Nc1cccc(F)c1)C(=O)Cc1n[nH]c(=O)c2ccccc12 | 1.1 | -2.7 | -5.2 | 3.7 | 1.6 | -1.0 | x | x
CCOc1cccc(=O)c2c(C)n(-c3ccc(C(=O)O)cc3)c(C)c12 | 37.6* | 0.4 | 8.2 | 6.0 | 2.6 | 8.5 | x | 20.6
Cc1[nH]c2ccccc2c1C(=O)C(=O)NCc1cccs1 | 4.1 | 3.5 | -9.3 | 13.9 | 3.5 | -1.5 | x | x
COCCCNC(=O)/C(C#N)=C/c1c(N2CCN(c3ccc(OC)cc3)CC2)nc2c(C)cccn2c1=O | 4.0 | 50.7* | 28.2 | 8.3 | 5.5 | -5.1 | 51.8* | x
Cc1ccc(C(=O)NC(=S)N2CCN(c3ccc([N+](=O)[O-])cc3)CC2)cc1 | 1.6 | -6.0 | 5.1 | 3.1 | 0.8 | -6.0 | x | x
COC(=O)c1sc(S(=O)(=O)NC(Cc2ccccc2)C(=O)O)c(C(=O)OC)c1C (centres undefined) | -5.3 | 17.9 | 1.7 | 7.6 | -0.1 | 5.5 | x | x
COc1cc(/C=C2/C(=N)N3C(=NC2=O)SN=C3S(C)(=O)=O)ccc1OC(=O)c1ccco1 | 5.5 | 61.7* | -0.8 | 4.0 | 8.8 | -3.4 | 79.5* | x
CCN(CC)CCCC(C)NC(=O)c1c(NC(=O)c2ccccc2)sc2c1CCCC2 (centres undefined) | 5.9 | 46.0* | 6.6 | 2.9 | 1.7 | 4.5 | 39.8 | x
CCCCCCCCC[n+]1cccc2c3ccccc3ccc21 | 6.6 | 11.9 | 33.5 | -0.6 | 1.6 | -1.6 | x | x
CCOc1ccc(C=NNc2ccc(S(=O)(=O)Nc3ccccc3C(=O)O)cc2[N+](=O)[O-])cc1 | 56.6* | 65.1* | 6.9 | 25.2 | 17.9 | 21.3 | 69.2* | 85.8*
C=CCn1c(SCC(=O)c2cc(C)n(CCOC)c2C)nc2sc(C)c(C)c2c1=O | 2.3 | 2.9 | 12.2 | 12.5 | 0.0 | -3.0 | x | x
Cc1nn(-c2ccc(Br)cc2)c(=O)c2ccccc12 | 51.1* | 74.8* | 4.5 | 4.9 | 0.8 | 3.3 | 1.9 | 3.1
CCOc1ccc(CCN2C(=S)N([C@@H](CC(C)C)CN3CCCC3CN3C(=S)NC[C@@H]3Cc3ccc(O)cc3)C[C@@H]2Cc2ccccc2)cc1 (some centres undefined) | x | x | x | -1.0 | -7.8 | -14.1 | x | x
SMILES | pPAFAH FP inh | PREPL inh | Apaf1 inhib | PAFAH1B3 inh | PAFAH1B2 FP inh | PAFAH2 inh | PREPL confirm | pPAFAH confirm
COc1cc(N=Nc2cccc(S(N)(=O)=O)c2)c2ccccc2c1N | 49.5* | 61.3* | x | 17.7 | 11.8 | 20.1 | 59.0* | 31.5*
Cc1cc(NC(=O)c2ccc(Cl)cc2)c(C)cc1O | 4.0 | 2.0 | 4.8 | 7.3 | 3.6 | -2.0 | x | x
CC/C(=N\NC(=O)Cc1ccc(Br)cc1)c1cccs1 | x | x | 13.3 | 3.5 | 9.3 | -6.2 | x | x
OCC[C@H]1C[C@H](O)[C@@H](O)[C@@]2(OCc3ccccc32)O1 | 5.2 | 6.1 | -8.1 | -2.4 | 0.0 | 2.9 | x | x
Cc1nc(NC(=O)CSc2nnc(N)s2)c(Cl)cc1Cl | -6.7 | 11.2 | 0.9 | 5.4 | 0.4 | 5.3 | x | x
Oc1nc(Nc2cccc(Cl)c2)sc1/C=C1\C=Nc2ccccc21 | 37.0* | 55.9* | 11.3 | 15.4 | 9.8 | -4.3 | 64.3* | 28.7*
CCOc1ccc(Nc2nc(NCC3CCCO3)c3ccccc3n2)cc1 (centres undefined) | 67.5* | 59.3* | 20.7 | 8.1 | 7.0 | 4.5 | 56.3* | 55.4*
CCNc1c2c3c(cccc3n(C)c1=O)C(=O)c1ccccc1-2 | 52.8* | 69.2* | 9.7 | x | x | x | 54.3* | 45.1*
Cc1nc(-c2ccc(O)c(O)c2)cs1 | 35.1* | 45.6* | 3.2 | 10.2 | 6.6 | -3.5 | 2.2 | 5.5
Cc1ccc(Nc2cc(=O)oc3ccccc23)c(C)c1 | 0.8 | 16.2 | 4.7 | -1.0 | 6.1 | 3.5 | x | x
COc1ccc(OC)c(-c2c3cc(O)c(=O)cc-3oc3cc(O)c(O)cc23)c1 | 92.8* | 78.5* | x | 58.2* | 74.0* | 73.2* | 76.7* | 85.5*
COc1ccc(NS(=O)(=O)c2ccc(N/N=C(\C)c3ccncc3)c([N+](=O)[O-])c2)cc1 | 57.0* | 57.6* | 17.1 | 17.4 | 7.2 | -0.3 | 49.1* | 54.6*
N#CCC(=O)Nc1ncn(Cc2ccccc2Cl)n1 | 34.6* | 54.5* | -0.8 | 0.6 | 1.9 | 2.1 | 2.5 | 2.8
CC1CCCN(CC(=O)Nc2ccc(S(=O)(=O)N3CCCCC3)cc2)C1 (centres undefined) | -3.1 | 7.3 | 13.3 | 2.0 | 3.4 | -3.9 | x | x
CC1=Nc2nc(N3CCCCCC3)c(C#N)c3c4c(nc(c23)N1)N(c1ccc2ccccc2c1)C(=O)C4 | 59.1* | 63.1* | 22.8 | 4.4 | 7.1 | 23.2 | 60.6* | 21.7
CC1(C)CC(=O)C(N=Nc2cccc(S(=O)(=O)N3CCOCC3)c2)=C(O)C1 | 3.1 | -14.5 | -5.1 | -0.8 | -3.1 | -4.4 | x | x

Bioassay records: PubChem BioAssay, several laboratories
